What all share (assay type): cell-based
Assay [1] deals with T1, Protein phosphatase methylesterase 1 (Homo sapiens) (UniProt Q9Y570).
T1 sequence (whole entry): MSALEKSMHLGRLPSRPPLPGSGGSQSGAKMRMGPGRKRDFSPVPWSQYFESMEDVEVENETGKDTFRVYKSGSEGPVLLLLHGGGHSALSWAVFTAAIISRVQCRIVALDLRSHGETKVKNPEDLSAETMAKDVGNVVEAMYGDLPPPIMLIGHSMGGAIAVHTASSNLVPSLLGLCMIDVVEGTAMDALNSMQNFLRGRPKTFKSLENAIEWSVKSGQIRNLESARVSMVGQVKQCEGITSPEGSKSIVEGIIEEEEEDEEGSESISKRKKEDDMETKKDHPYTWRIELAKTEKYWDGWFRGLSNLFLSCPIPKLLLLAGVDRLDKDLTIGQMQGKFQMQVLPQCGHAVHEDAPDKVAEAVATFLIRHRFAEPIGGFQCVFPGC
As to the kind of experiment: Inhibition of PME1 overexpressed in HEK293T cells assessed as reduction in demethylated PP2A level at 20 uM after 1 hr by Western blot analysis relative to control. The note with it: HEK-293T. In a few lines:
(§1)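 HEK 293T cells, either stably overexpressing PME-1 or untransfected, treated in medium for 1 h at 37 °C. Total cell extract (2 mg/mL) run on reducing SDS-PAGE (10%) and blotted with demethylated-specific (4b7), methylated-specific (2A10) and total PP2A antibodies, imaged by infrared fluorescence. Mean ± SEM, n = 3, compared against DMSO-treated cells.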
Background: Immunoblotting shows a protein as a band on a membrane.

The next assay deals with HEK-293T. As to the kind of experiment: Effect on chloroacetamide-Rh labeled soluble proteome in HEK293T cells at 100 uM incubated for 1 hr before protein labeling measured after 1 hr relative to control. The conditions noted are these: Homo sapiens. The method, boiled down:
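HEK 293T cells (DMEM, 10% FBS, 37 °C, 5% CO2) given compound in medium for 1 h at 37 °C, washed, scraped, sonicated in PBS pH 7.5. Soluble fraction diluted to 1 mg/mL protein in PBS, labeled with CA-rhodamine or SE-rhodamine (5 μM, 1 h, 25 °C), run on reducing SDS-PAGE (10%), and band intensities read by in-gel fluorescence against DMSO-treated samples.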

Assay [2] deals with Acyl-coenzyme A thioesterase 1 (Homo sapiens) (UniProt Q86TX2). As to the kind of experiment: Inhibition of ACOT1 binding to FP-biotin in [12C][14N]-lysine, arginine and [13C6][15N2]-lysine, arginine labeled HEK293T cells at 20 uM after 1 hr by isotopic activity-based protein profiling-MudPIT assay. The note with it: HEK-293T. In a few lines:
(§2)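 SILAC HEK 293T: light cells (12C14N-Lys/Arg) treated with compound, heavy cells (13C6 15N2-Lys/Arg) with DMSO, 1 h at 37 °C. Proteomes were mixed 1:1 (0.5 mg each) and labeled with FP-biotin (5 μM, 1 h, 25 °C), then streptavidin-enriched, digested on bead with trypsin, and run by MudPIT. Light/heavy ratios were normalized to a DMSO/DMSO control. Only SHs with ≥2 quantifiable peptides were kept; mean ± SEM across peptides.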

Assay [3] concerns the target Fatty acid synthase (Homo sapiens) (UniProt P49327). As to the kind of experiment: Inhibition of FASN binding to FP-biotin in [12C][14N]-lysine, arginine and [13C6][15N2]-lysine, arginine labeled HEK293T cells at 20 uM after 1 hr by isotopic activity-based protein profiling-MudPIT assay. The note with it: HEK-293T. In a few lines: as §2
The target in assay [4] is Lysosomal phospholipase A and acyltransferase (Homo sapiens) (UniProt Q8NCC3). As to the kind of experiment: Inhibition of LYPLA3 binding to FP-biotin in [12C][14N]-lysine, arginine and [13C6][15N2]-lysine, arginine labeled HEK293T cells at 20 uM after 1 hr by isotopic activity-based protein profiling-MudPIT assay. The conditions noted are these: HEK-293T. In a few lines: as §2

Assay [5] deals with Prolyl endopeptidase-like (Homo sapiens) (UniProt Q4J6C6). As to the kind of experiment: Inhibition of PREPL binding to FP-biotin in [12C][14N]-lysine, arginine and [13C6][15N2]-lysine, arginine labeled HEK293T cells at 20 uM after 1 hr by isotopic activity-based protein profiling-MudPIT assay. The conditions noted are these: HEK-293T. The method, boiled down:
as §2

For assay [6], the target named is Platelet-activating factor acetylhydrolase IB subunit alpha1 (Homo sapiens) (UniProt Q15102). As to the kind of experiment: Inhibition of PAFAH1B3 binding to FP-biotin in [12C][14N]-lysine, arginine and [13C6][15N2]-lysine, arginine labeled HEK293T cells at 20 uM after 1 hr by isotopic activity-based protein profiling-MudPIT assay. The conditions noted are these: HEK-293T. In a few lines: as §2

For assay [7], the target named is Platelet-activating factor acetylhydrolase IB subunit alpha2 (Homo sapiens) (UniProt P68402). As to the kind of experiment: Inhibition of PAFAH1B2 binding to FP-biotin in [12C][14N]-lysine, arginine and [13C6][15N2]-lysine, arginine labeled HEK293T cells at 20 uM after 1 hr by isotopic activity-based protein profiling-MudPIT assay. The note with it: HEK-293T. In a few lines: as §2

Assay [8] addresses Cytosolic phospholipase A2 (Homo sapiens) (UniProt P47712). As to the kind of experiment: Inhibition of PLA2G4A binding to FP-biotin in [12C][14N]-lysine, arginine and [13C6][15N2]-lysine, arginine labeled HEK293T cells at 20 uM after 1 hr by isotopic activity-based protein profiling-MudPIT assay. The conditions noted are these: HEK-293T. The method, boiled down: as §2
In assay [9] the target is Lysosomal protective protein (Homo sapiens) (UniProt P10619). As to the kind of experiment: Inhibition of CTSA binding to FP-biotin in [12C][14N]-lysine, arginine and [13C6][15N2]-lysine, arginine labeled HEK293T cells at 20 uM after 1 hr by isotopic activity-based protein profiling-MudPIT assay. The note with it: HEK-293T. The method, boiled down:
as §2

For assay [10], the target named is Acylamino-acid-releasing enzyme (Homo sapiens) (UniProt P13798). As to the kind of experiment: Inhibition of APEH binding to FP-biotin in [12C][14N]-lysine, arginine and [13C6][15N2]-lysine, arginine labeled HEK293T cells at 20 uM after 1 hr by isotopic activity-based protein profiling-MudPIT assay. The note with it: HEK-293T. In a few lines: as §2
The target of assay [11] is Phosphatidylserine lipase ABHD16A (Homo sapiens) (UniProt O95870). As to the kind of experiment: Inhibition of BAT5 binding to FP-biotin in [12C][14N]-lysine, arginine and [13C6][15N2]-lysine, arginine labeled HEK293T cells at 20 uM after 1 hr by isotopic activity-based protein profiling-MudPIT assay. The conditions noted are these: HEK-293T. In a few lines: as §2
Assay [12] deals with Lysosomal Pro-X carboxypeptidase (Homo sapiens) (UniProt P42785). As to the kind of experiment: Inhibition of PRCP binding to FP-biotin in[12C][14N]-lysine, arginine and [13C6][15N2]-lysine, arginine labeled HEK293T cells at 20 uM after 1 hr by isotopic activity-based protein profiling-MudPIT assay. The conditions noted are these: HEK-293T. The method, boiled down:
as §2

Assay [13] addresses Acyl-protein thioesterase 1 (Homo sapiens) (UniProt O75608). As to the kind of experiment: Inhibition of LYPLA1 binding to FP-biotin in [12C][14N]-lysine, arginine and [13C6][15N2]-lysine, arginine labeled HEK293T cells at 20 uM after 1 hr by isotopic activity-based protein profiling-MudPIT assay. The conditions noted are these: HEK-293T. The method, boiled down:
as §2

In assay [14] the target is T1, Protein phosphatase methylesterase 1 (Homo sapiens). As to the kind of experiment: Inhibition of PME1 overexpressed in HEK293T cells assessed as increase in methylated PP2A level at 20 uM after 1 hr by Western blot analysis. The note with it: HEK-293T. In a few lines: as §1
In assay [15] the target is S-formylglutathione hydrolase (Homo sapiens) (UniProt P10768). As to the kind of experiment: Inhibition of ESD binding to FP-biotin in [12C][14N]-lysine, arginine and [13C6][15N2]-lysine, arginine labeled HEK293T cells at 20 uM after 1 hr by isotopic activity-based protein profiling-MudPIT assay. The conditions noted are these: HEK-293T. The method, boiled down:
as §2

Activity calls are given as the source filed them. No cut-off for these calls is given here.

Broadly, the inhibition is how much of the control response was suppressed.

Platelet-activating factor acetylhydrolase IB subunit alpha1 (Homo sapiens), sequence (Q15102 whole entry): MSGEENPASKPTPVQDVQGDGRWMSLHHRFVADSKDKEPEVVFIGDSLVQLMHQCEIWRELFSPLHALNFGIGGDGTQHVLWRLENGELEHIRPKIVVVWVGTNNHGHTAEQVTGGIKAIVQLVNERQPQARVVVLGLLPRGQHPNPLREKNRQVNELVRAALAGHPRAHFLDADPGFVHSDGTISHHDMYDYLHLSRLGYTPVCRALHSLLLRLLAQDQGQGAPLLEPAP
Lysosomal Pro-X carboxypeptidase (Homo sapiens), sequence (P42785 whole entry): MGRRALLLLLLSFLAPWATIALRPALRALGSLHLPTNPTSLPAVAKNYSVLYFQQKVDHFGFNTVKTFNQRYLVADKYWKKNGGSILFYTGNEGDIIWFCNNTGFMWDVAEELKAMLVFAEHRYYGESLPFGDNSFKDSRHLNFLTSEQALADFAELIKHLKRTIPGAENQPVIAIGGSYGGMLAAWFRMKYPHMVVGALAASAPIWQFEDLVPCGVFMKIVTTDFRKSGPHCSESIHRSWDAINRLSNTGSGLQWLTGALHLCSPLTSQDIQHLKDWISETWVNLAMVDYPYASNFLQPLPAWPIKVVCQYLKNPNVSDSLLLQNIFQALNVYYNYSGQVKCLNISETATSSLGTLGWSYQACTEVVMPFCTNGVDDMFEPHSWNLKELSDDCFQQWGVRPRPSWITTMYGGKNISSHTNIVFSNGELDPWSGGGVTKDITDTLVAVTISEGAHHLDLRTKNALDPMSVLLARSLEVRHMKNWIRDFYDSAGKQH
Prolyl endopeptidase-like (Homo sapiens), sequence (Q4J6C6 whole entry): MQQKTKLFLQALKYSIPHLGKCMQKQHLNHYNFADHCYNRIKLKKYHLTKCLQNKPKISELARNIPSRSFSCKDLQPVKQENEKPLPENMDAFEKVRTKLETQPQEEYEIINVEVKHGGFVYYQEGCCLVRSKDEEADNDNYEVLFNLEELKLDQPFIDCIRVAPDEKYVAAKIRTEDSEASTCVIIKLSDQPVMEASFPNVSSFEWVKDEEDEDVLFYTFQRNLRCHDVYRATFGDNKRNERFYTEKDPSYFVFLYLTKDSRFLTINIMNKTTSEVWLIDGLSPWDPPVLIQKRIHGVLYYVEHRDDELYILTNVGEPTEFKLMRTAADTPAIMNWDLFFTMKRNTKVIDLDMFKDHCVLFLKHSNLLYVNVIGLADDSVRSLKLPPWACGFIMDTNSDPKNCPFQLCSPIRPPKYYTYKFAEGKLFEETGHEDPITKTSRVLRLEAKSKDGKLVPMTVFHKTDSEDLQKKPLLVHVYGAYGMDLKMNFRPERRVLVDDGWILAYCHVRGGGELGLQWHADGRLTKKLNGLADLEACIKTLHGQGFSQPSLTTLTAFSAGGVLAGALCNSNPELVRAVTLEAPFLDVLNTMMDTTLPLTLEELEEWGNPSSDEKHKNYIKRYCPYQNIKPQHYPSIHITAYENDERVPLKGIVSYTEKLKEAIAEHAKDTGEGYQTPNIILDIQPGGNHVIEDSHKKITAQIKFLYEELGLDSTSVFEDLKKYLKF
Lysosomal phospholipase A and acyltransferase (Homo sapiens), sequence (Q8NCC3 whole entry): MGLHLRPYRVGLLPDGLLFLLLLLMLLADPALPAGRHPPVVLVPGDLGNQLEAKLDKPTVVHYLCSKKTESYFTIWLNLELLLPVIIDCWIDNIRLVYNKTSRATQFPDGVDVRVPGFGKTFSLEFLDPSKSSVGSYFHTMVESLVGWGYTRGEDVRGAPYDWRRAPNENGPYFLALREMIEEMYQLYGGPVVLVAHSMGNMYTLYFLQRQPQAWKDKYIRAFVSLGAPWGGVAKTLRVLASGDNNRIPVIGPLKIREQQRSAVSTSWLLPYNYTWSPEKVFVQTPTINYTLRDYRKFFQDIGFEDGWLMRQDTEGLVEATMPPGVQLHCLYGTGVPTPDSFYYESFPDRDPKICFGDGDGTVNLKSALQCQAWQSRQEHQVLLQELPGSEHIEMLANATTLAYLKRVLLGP
Lysosomal protective protein (Homo sapiens), sequence (P10619 29-326 limits assumed): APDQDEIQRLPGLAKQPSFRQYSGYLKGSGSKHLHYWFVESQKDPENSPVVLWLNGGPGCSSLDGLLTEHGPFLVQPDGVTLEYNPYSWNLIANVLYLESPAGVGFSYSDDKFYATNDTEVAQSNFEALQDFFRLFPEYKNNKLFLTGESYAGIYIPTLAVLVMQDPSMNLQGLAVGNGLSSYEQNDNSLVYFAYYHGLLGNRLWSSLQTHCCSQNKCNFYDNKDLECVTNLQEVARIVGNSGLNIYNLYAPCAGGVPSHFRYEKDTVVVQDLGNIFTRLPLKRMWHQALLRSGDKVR
Lysosomal protective protein (Homo sapiens), sequence (P10619 327-480 limits assumed): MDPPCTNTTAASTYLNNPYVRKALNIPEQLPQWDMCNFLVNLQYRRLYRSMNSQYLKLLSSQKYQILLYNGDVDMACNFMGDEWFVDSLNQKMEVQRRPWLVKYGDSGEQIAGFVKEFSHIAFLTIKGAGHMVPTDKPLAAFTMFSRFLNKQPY
Acyl-protein thioesterase 1 (Homo sapiens), sequence (O75608 whole entry): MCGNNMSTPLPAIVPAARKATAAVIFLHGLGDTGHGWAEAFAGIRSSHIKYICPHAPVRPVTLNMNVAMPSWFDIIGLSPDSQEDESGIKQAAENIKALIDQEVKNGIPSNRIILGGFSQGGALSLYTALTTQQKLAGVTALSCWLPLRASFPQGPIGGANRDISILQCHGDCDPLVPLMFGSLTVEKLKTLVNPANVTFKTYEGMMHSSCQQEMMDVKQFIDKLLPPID
Acylamino-acid-releasing enzyme (Homo sapiens), sequence (P13798 whole entry): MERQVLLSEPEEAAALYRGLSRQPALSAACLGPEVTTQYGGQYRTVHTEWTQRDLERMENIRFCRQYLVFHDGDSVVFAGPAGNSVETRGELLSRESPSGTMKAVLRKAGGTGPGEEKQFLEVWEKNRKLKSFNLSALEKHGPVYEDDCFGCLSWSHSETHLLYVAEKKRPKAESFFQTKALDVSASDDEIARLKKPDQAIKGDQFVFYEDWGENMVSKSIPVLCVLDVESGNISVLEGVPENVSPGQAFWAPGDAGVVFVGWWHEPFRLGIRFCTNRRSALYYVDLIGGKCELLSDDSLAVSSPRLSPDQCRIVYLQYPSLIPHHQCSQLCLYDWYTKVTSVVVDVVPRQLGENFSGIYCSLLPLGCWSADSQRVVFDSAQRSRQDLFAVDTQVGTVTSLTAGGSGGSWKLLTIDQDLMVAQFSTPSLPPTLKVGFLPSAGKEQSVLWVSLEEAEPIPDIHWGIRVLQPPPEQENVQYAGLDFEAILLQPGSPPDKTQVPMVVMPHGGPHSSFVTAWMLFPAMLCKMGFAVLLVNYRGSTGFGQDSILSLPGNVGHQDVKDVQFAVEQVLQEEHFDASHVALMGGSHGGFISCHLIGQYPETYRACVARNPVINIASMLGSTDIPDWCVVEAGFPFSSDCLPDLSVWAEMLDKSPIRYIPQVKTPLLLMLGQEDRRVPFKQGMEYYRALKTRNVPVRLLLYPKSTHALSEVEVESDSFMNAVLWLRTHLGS
Cytosolic phospholipase A2 (Homo sapiens), sequence (P47712 whole entry): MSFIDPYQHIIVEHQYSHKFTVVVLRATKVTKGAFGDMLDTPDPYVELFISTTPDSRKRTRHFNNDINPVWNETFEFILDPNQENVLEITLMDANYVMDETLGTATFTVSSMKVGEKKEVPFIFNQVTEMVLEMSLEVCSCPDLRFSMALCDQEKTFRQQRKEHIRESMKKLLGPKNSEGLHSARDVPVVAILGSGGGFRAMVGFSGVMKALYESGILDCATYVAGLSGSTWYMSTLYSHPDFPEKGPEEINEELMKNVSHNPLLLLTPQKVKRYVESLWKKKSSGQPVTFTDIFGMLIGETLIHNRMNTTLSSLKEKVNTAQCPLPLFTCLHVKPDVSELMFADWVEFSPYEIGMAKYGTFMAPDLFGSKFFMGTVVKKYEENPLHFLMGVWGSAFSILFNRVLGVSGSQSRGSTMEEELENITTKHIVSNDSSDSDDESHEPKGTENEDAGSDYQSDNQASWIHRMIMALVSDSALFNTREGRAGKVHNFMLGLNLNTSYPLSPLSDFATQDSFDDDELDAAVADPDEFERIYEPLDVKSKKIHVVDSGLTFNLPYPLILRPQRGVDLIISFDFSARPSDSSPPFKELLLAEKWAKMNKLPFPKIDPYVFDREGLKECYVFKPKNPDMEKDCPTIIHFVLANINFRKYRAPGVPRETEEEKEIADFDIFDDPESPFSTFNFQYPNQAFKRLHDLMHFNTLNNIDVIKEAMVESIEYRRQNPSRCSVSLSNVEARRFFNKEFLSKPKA
Platelet-activating factor acetylhydrolase IB subunit alpha2 (Homo sapiens), sequence (P68402 whole entry): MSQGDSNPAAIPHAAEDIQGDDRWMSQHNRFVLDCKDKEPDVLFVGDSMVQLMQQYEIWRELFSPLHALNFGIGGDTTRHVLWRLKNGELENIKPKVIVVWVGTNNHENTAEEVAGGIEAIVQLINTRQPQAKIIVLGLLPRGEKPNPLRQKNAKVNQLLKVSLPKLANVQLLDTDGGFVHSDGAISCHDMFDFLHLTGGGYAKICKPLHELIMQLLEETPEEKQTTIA
S-formylglutathione hydrolase (Homo sapiens), sequence (P10768 whole entry): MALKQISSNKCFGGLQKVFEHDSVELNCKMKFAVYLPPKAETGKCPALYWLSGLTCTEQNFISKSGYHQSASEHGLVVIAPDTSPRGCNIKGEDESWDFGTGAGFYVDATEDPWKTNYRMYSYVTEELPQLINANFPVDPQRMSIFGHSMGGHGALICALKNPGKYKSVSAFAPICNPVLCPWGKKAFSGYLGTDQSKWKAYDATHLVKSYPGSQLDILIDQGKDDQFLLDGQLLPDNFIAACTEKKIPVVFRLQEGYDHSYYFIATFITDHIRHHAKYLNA

Turning to `N#C/C(=C\c1cccn1S(=O)(=O)c1cccc([N+](=O)[O-])c1)S(=O)(=O)c1ccc(F)cc1`, the inhibition in assay [1] is 80%. For the same compound, the outcome with HEK-293T was inactive. Also, the inhibition result in assay [2], in assay [3], in assay [4], in [5], in [6] and in assay [7] was “inactive” each time. The inhibition result in [8], in [9], in assay [10], in assay [11], in [12] and in [13] was “inactive” in each case. In addition, the inhibition result in assay [15] is “inactive”. Further, the inhibition entry in assay [14] was “Active”.

Source of the values: ChEMBL document CHEMBL2203175, “Discovery and optimization of sulfonyl acrylonitriles as selective, covalent inhibitors of protein phosphatase methylesterase-1” (J Med Chem, 2011).
